# Laboratory results: ChEMBL document CHEMBL4689842, “EUbOPEN Chemogenomics Library wave 1” (2021)
# Tested on: U2OS
# Assay: Multiplex assay against U2OS
# Type: toxicity, cell-based
# Details: human
# Procedure, shortened: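 With compound added, live cells were imaged on a CQ1 microscope at 37°C and 5% CO2; staining with Hoechst33342, BioTracker Green Microtubule Cytoskeleton Dye, MitoTracker Red and Annexin V Alexa Fluor 680 had been done at seeding. The CellPathfinder machine-learning gating scheme split cells into Hoechst high-intensity objects or normal cells, normal cells into healthy, pyknosed or fragmented nuclei, and pyknosed cells into mitotic or apoptotic. The tubulin, mitochondrial-mass and membrane-permeability phenotypes are per cents of healthy-nucleus cells.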
# [1] = 12 h, 1 µM, compound concentration 1 uM, replicate 1
# [2] = 12 h, 1 µM, compound concentration 1 uM, replicate 2
# [3] = 12 h, 10 µM, compound concentration 10 uM, replicate 1
# [4] = 12 h, 10 µM, compound concentration 10 uM, replicate 2
# [5] = 24 h, 1 µM, compound concentration 1 uM, replicate 1
# [6] = 24 h, 1 µM, compound concentration 1 uM, replicate 2
# [7] = 24 h, 10 µM, compound concentration 10 uM, replicate 1
# [8] = 24 h, 10 µM, compound concentration 10 uM, replicate 2
# [9] = 48 h, 1 µM, compound concentration 1 uM, replicate 1
# [10] = 48 h, 1 µM, compound concentration 1 uM, replicate 2
# [11] = 48 h, 10 µM, compound concentration 10 uM, replicate 1
# [12] = 48 h, 10 µM, compound concentration 10 uM, replicate 2
compound,measurement,setting,value
O=c1cc(N2CCOCC2)oc2c(-c3cccc4c3sc3ccccc34)cccc12,Population Apoptotic (%),[1],35%
same,Population Fragmented Nuclei (%),[1],12%
same,Population Healthy Nuclei (%),[1],76%
same,Population Hoechst High Intensity Objects (%),[1],7%
same,Population Membrane Permeable-Phenotype (%),[1],2%
same,Population Mitochondria Different-Phenotype (%),[1],10%
same,Population Mitotic Cells (%),[1],65%
same,Population Normal (%),[1],92%
same,Population Pyknosed Nuclei (%),[1],11%
same,Population Tubulin-Different-Phenotype (%),[1],10%
same,Total Cell Count,[1],120
same,Population Apoptotic (%),[2],100%
same,Population Fragmented Nuclei (%),[2],15%
same,Population Healthy Nuclei (%),[2],77%
same,Population Hoechst High Intensity Objects (%),[2],10%
same,Population Mitochondria Different-Phenotype (%),[2],6%
same,Population Mitotic Cells (%),[2],0%
same,Population Normal (%),[2],90%
same,Population Pyknosed Nuclei (%),[2],6%
same,Population Tubulin-Different-Phenotype (%),[2],14%
same,Total Cell Count,[2],79
same,Population Apoptotic (%),[3],52%
same,Population Fragmented Nuclei (%),[3],20%
same,Population Healthy Nuclei (%),[3],47%
same,Population Hoechst High Intensity Objects (%),[3],4%
same,Population Membrane Permeable-Phenotype (%),[3],24%
same,Population Mitochondria Different-Phenotype (%),[3],73%
same,Population Mitotic Cells (%),[3],47%
same,Population Normal (%),[3],95%
same,Population Pyknosed Nuclei (%),[3],32%
same,Population Tubulin-Different-Phenotype (%),[3],100%
same,Total Cell Count,[3],190
same,Population Apoptotic (%),[4],31%
same,Population Fragmented Nuclei (%),[4],19%
same,Population Healthy Nuclei (%),[4],45%
same,Population Hoechst High Intensity Objects (%),[4],16%
same,Population Membrane Permeable-Phenotype (%),[4],23%
same,Population Mitochondria Different-Phenotype (%),[4],90%
same,Population Mitotic Cells (%),[4],68%
same,Population Normal (%),[4],83%
same,Population Pyknosed Nuclei (%),[4],34%
same,Population Tubulin-Different-Phenotype (%),[4],95%
same,Total Cell Count,[4],70
same,Population Apoptotic (%),[5],25%
same,Population Fragmented Nuclei (%),[5],14%
same,Population Healthy Nuclei (%),[5],74%
same,Population Hoechst High Intensity Objects (%),[5],7%
same,Population Membrane Permeable-Phenotype (%),[5],4%
same,Population Mitochondria Different-Phenotype (%),[5],7%
same,Population Mitotic Cells (%),[5],75%
same,Population Normal (%),[5],92%
same,Population Pyknosed Nuclei (%),[5],10%
same,Population Tubulin-Different-Phenotype (%),[5],7%
same,Total Cell Count,[5],118
same,Population Apoptotic (%),[6],60%
same,Population Fragmented Nuclei (%),[6],11%
same,Population Healthy Nuclei (%),[6],82%
same,Population Hoechst High Intensity Objects (%),[6],6%
same,Population Membrane Permeable-Phenotype (%),[6],9%
same,Population Mitochondria Different-Phenotype (%),[6],9%
same,Population Mitotic Cells (%),[6],40%
same,Population Normal (%),[6],93%
same,Population Pyknosed Nuclei (%),[6],6%
same,Population Tubulin-Different-Phenotype (%),[6],15%
same,Total Cell Count,[6],86
same,Population Apoptotic (%),[7],60%
same,Population Fragmented Nuclei (%),[7],16%
same,Population Healthy Nuclei (%),[7],27%
same,Population Hoechst High Intensity Objects (%),[7],7%
same,Population Membrane Permeable-Phenotype (%),[7],22%
same,Population Mitochondria Different-Phenotype (%),[7],93%
same,Population Mitotic Cells (%),[7],40%
same,Population Normal (%),[7],92%
same,Population Pyknosed Nuclei (%),[7],55%
same,Population Tubulin-Different-Phenotype (%),[7],97%
same,Total Cell Count,[7],242
same,Population Apoptotic (%),[8],66%
same,Population Fragmented Nuclei (%),[8],14%
same,Population Healthy Nuclei (%),[8],21%
same,Population Hoechst High Intensity Objects (%),[8],6%
same,Population Membrane Permeable-Phenotype (%),[8],50%
same,Population Mitochondria Different-Phenotype (%),[8],70%
same,Population Mitotic Cells (%),[8],33%
same,Population Normal (%),[8],94%
same,Population Pyknosed Nuclei (%),[8],63%
same,Population Tubulin-Different-Phenotype (%),[8],70%
same,Total Cell Count,[8],86
same,Population Apoptotic (%),[9],43%
same,Population Fragmented Nuclei (%),[9],7%
same,Population Hoechst High Intensity Objects (%),[9],5%
same,Population Membrane Permeable-Phenotype (%),[9],3%
same,Population Mitochondria Different-Phenotype (%),[9],8%
same,Population Mitotic Cells (%),[9],56%
same,Population Normal (%),[9],94%
same,Population Pyknosed Nuclei (%),[9],18%
same,Population Tubulin-Different-Phenotype (%),[9],9%
same,Total Cell Count,[9],127
same,Population Apoptotic (%),[10],18%
same,Population Fragmented Nuclei (%),[10],16%
same,Population Healthy Nuclei (%),[10],73%
same,Population Hoechst High Intensity Objects (%),[10],4%
same,Population Membrane Permeable-Phenotype (%),[10],12%
same,Population Mitochondria Different-Phenotype (%),[10],12%
same,Population Mitotic Cells (%),[10],81%
same,Population Normal (%),[10],95%
same,Population Pyknosed Nuclei (%),[10],9%
same,Population Tubulin-Different-Phenotype (%),[10],18%
same,Total Cell Count,[10],103
same,Population Apoptotic (%),[11],81%
same,Population Fragmented Nuclei (%),[11],30%
same,Population Healthy Nuclei (%),[11],5%
same,Population Hoechst High Intensity Objects (%),[11],13%
same,Population Membrane Permeable-Phenotype (%),[11],55%
same,Population Mitochondria Different-Phenotype (%),[11],88%
same,Population Mitotic Cells (%),[11],19%
same,Population Normal (%),[11],86%
same,Population Pyknosed Nuclei (%),[11],63%
same,Population Tubulin-Different-Phenotype (%),[11],77%
same,Total Cell Count,[11],305
same,Population Apoptotic (%),[12],80%
same,Population Fragmented Nuclei (%),[12],22%
same,Population Healthy Nuclei (%),[12],25%
same,Population Hoechst High Intensity Objects (%),[12],12%
same,Population Membrane Permeable-Phenotype (%),[12],50%
same,Population Mitochondria Different-Phenotype (%),[12],83%
same,Population Mitotic Cells (%),[12],20%
same,Population Normal (%),[12],87%
same,Population Pyknosed Nuclei (%),[12],52%
same,Population Tubulin-Different-Phenotype (%),[12],58%
same,Total Cell Count,[12],116
O=c1[nH]c2ccccc2n1C1CCN(Cc2ccc(-c3[nH]c4cc5ncnc5cc4nc3-c3ccccc3)cc2)CC1,Population Apoptotic (%),[1],44%
same,Population Fragmented Nuclei (%),[1],6%
same,Population Healthy Nuclei (%),[1],87%
same,Population Hoechst High Intensity Objects (%),[1],5%
same,Population Membrane Permeable-Phenotype (%),[1],37%
same,Population Mitochondria Different-Phenotype (%),[1],11%
same,Population Mitotic Cells (%),[1],55%
same,Population Normal (%),[1],94%
same,Population Pyknosed Nuclei (%),[1],5%
same,Population Tubulin-Different-Phenotype (%),[1],24%
same,Total Cell Count,[1],162
same,Population Apoptotic (%),[2],37%
same,Population Fragmented Nuclei (%),[2],7%
same,Population Healthy Nuclei (%),[2],85%
same,Population Hoechst High Intensity Objects (%),[2],8%
same,Population Membrane Permeable-Phenotype (%),[2],25%
same,Population Mitochondria Different-Phenotype (%),[2],16%
same,Population Mitotic Cells (%),[2],62%
same,Population Normal (%),[2],91%
same,Population Pyknosed Nuclei (%),[2],7%
same,Population Tubulin-Different-Phenotype (%),[2],23%
same,Total Cell Count,[2],124
same,Population Apoptotic (%),[3],30%
same,Population Fragmented Nuclei (%),[3],19%
same,Population Healthy Nuclei (%),[3],66%
same,Population Hoechst High Intensity Objects (%),[3],4%
same,Population Membrane Permeable-Phenotype (%),[3],29%
same,Population Mitochondria Different-Phenotype (%),[3],61%
same,Population Mitotic Cells (%),[3],69%
same,Population Normal (%),[3],95%
same,Population Pyknosed Nuclei (%),[3],13%
same,Population Tubulin-Different-Phenotype (%),[3],100%
same,Total Cell Count,[3],173
same,Population Apoptotic (%),[4],46%
same,Population Fragmented Nuclei (%),[4],38%
same,Population Healthy Nuclei (%),[4],51%
same,Population Hoechst High Intensity Objects (%),[4],7%
same,Population Membrane Permeable-Phenotype (%),[4],54%
same,Population Mitochondria Different-Phenotype (%),[4],75%
same,Population Mitotic Cells (%),[4],53%
same,Population Normal (%),[4],92%
same,Population Pyknosed Nuclei (%),[4],9%
same,Total Cell Count,[4],142
same,Population Apoptotic (%),[5],42%
same,Population Fragmented Nuclei (%),[5],7%
same,Population Healthy Nuclei (%),[5],83%
same,Population Hoechst High Intensity Objects (%),[5],5%
same,Population Membrane Permeable-Phenotype (%),[5],31%
same,Population Mitochondria Different-Phenotype (%),[5],12%
same,Population Mitotic Cells (%),[5],57%
same,Population Normal (%),[5],94%
same,Population Pyknosed Nuclei (%),[5],9%
same,Population Tubulin-Different-Phenotype (%),[5],16%
same,Total Cell Count,[5],211
same,Population Apoptotic (%),[6],41%
same,Population Healthy Nuclei (%),[6],81%
same,Population Hoechst High Intensity Objects (%),[6],3%
same,Population Membrane Permeable-Phenotype (%),[6],14%
same,Population Mitochondria Different-Phenotype (%),[6],15%
same,Population Mitotic Cells (%),[6],58%
same,Population Normal (%),[6],96%
same,Population Pyknosed Nuclei (%),[6],11%
same,Total Cell Count,[6],157
same,Population Apoptotic (%),[7],55%
same,Population Fragmented Nuclei (%),[7],19%
same,Population Healthy Nuclei (%),[7],50%
same,Population Hoechst High Intensity Objects (%),[7],6%
same,Population Membrane Permeable-Phenotype (%),[7],53%
same,Population Mitochondria Different-Phenotype (%),[7],91%
same,Population Mitotic Cells (%),[7],44%
same,Population Normal (%),[7],93%
same,Population Pyknosed Nuclei (%),[7],30%
same,Total Cell Count,[7],174
same,Population Apoptotic (%),[8],80%
same,Population Fragmented Nuclei (%),[8],28%
same,Population Healthy Nuclei (%),[8],38%
same,Population Hoechst High Intensity Objects (%),[8],14%
same,Population Membrane Permeable-Phenotype (%),[8],72%
same,Population Mitochondria Different-Phenotype (%),[8],88%
same,Population Mitotic Cells (%),[8],19%
same,Population Normal (%),[8],85%
same,Population Pyknosed Nuclei (%),[8],32%
same,Population Tubulin-Different-Phenotype (%),[8],100%
same,Total Cell Count,[8],130
